Data published in ChEMBL document CHEMBL1129631, “Synthesis and evaluation of aryl-substituted N-(arylethyl)-N-methyl-2-(1-pyrrolidinyl)ethylamines and corresponding arylacetamides for sigma receptor affinity” (J Med Chem, 1996).

Columns and labels:
[1] = target: Sigma 2 receptor; assay: Displacement of [3H]-DTG from Sigma opioid receptor type 2 in rat liver membrane; format: cell membranes
Outline: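 Liver membranes from male Sprague-Dawley rats (160 μg protein) with 5 nM [3H]DTG plus 1 μM dextralorphan masking σ1 sites. Twelve ligand concentrations (0.05–10 000 nM or 0.5–100 000 nM), 50 mM Tris-HCl pH 8.0, 120 min, 25 °C. Nonspecific binding by 10 μM haloperidol. Filtration and counting. Ki from IC50 by Cheng–Prusoff; 2–3 experiments ± SEM.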

[2] = target: Sigma non-opioid intracellular receptor 1 (Cavia porcellus) (UniProt Q60492); assay: Relative affinity for sigma-1 compared to sigma-2 type receptors
Sigma non-opioid intracellular receptor 1 (Cavia porcellus), sequence (Q60492 whole entry, looked up): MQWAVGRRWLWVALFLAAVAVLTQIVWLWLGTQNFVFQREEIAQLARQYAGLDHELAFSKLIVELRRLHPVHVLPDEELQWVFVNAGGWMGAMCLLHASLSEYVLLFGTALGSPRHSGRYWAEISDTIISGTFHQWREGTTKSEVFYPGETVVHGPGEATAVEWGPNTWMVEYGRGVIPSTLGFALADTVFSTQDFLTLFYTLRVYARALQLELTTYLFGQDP

Ki [1] [nM]	Ratio [2]	Structure (SMILES)
256	0.12	COc1ccc(CCN(C)CCN2CCCC2)cc1
95.2	0.07	CN(CCc1cccc([N+](=O)[O-])c1)CCN1CCCC1
311	0.02	CN(CCc1ccccc1[N+](=O)[O-])CCN1CCCC1
974	0.28	CN(CCc1ccc(N)cc1)CCN1CCCC1
144	0.11	COc1ccccc1CCN(C)CCN1CCCC1
2240	0.26	CN(CCc1cccc(N)c1)CCN1CCCC1
209	0.11	COc1cccc(CCN(C)CCN2CCCC2)c1
62.7	0.07	CN(CCc1ccc([N+](=O)[O-])cc1)CCN1CCCC1
640	0.45	CN(CCc1ccccc1N)CCN1CCCC1

Structure (SMILES)	Ki [1] [nM]	Ratio [2]
CN(CCN1CCCC1)C(=O)Cc1cccc([N+](=O)[O-])c1	539	3
CN(CCN1CCCC1)C(=O)Cc1ccc([N+](=O)[O-])cc1	596	1.5
COc1cccc(CC(=O)N(C)CCN2CCCC2)c1	1110	2.8
COc1ccccc1CC(=O)N(C)CCN1CCCC1	3170	–
CN(CCN1CCCC1)C(=O)Cc1ccccc1[N+](=O)[O-]	1490	0.49
COc1ccc(CC(=O)N(C)CCN2CCCC2)cc1	1220	1.8
